ChEMBL document CHEMBL4004857, “Synthesis and biological evaluation of novel pyrazolic chalcone derivatives as novel hepatocellular carcinoma therapeutics” (Eur J Med Chem, 2017)
Activity calls are given as the source filed them. The calls are words filed in the database; no cut-off is given here.

Experiments:
Huh-7 [1] = test: Cytotoxicity against human HuH7 cells assessed as growth inhibition after 72 hrs by SRB assay; assay type: functional, cell-based; details: Huh-7, 72 h
Procedure, shortened: (§1)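 Cells seeded at 2000–3000 per well and grown 24 h at 37C, then treated in triplicate with compounds dissolved in DMSO over a 40–0.3 range for 72 h. Cells were fixed with 10% TCA for 1 h, stained with 0.4% SRB in 1% acetic acid, washed with 1% acetic acid and air-dried. Bound dye was solubilized in 10 mM Tris base and read at 515 nm. % inhibition and IC50 were calculated against DMSO-only controls.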

Homo sapiens = species on record: Homo sapiens; test: Inhibition of tubulin polymerization (unknown origin)
HCT-116 = test: Cytotoxicity against human HCT116 cells assessed as growth inhibition after 72 hrs by SRB assay; assay type: functional, cell-based; details: HCT-116, 72 h; procedure, shortened: as §1
MCF7 = test: Cytotoxicity against human MCF7 cells assessed as growth inhibition after 72 hrs by SRB assay; assay type: functional, cell-based; details: MCF7, 72 h; procedure, shortened: as §1
HepG2 [2] = test: Induction of apoptosis in human HepG2 cells assessed as condensed nuclei at cytotoxic IC100 measured after 48 hrs by DAPI/Annexin-V-Fluos staining based fluorescent microscopic method; assay type: functional, cell-based
Procedure, shortened: (§2)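 Cells on coverslips were treated after 24 h in culture and stained 48 h later with Annexin-V-Fluos plus DAPI nuclear stain. Cells were then examined by fluorescence microscopy for Annexin V-positive cells with condensed nuclei.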

SNU-475 [3] = test: Growth inhibition of human SNU475 cells at cytotoxic IC100 measured every 10 mins for first 24 hrs and every 30 mins for remaining 48 hrs by RT-CES analysis; assay type: functional, cell-based
HepG2 [4] = test: Induction of apoptosis in human HepG2 cells assessed as condensed nuclei at cytotoxic IC100 measured after 72 hrs by light microscopic method; assay type: functional, cell-based
HepG2 [5] = test: Cytotoxicity against human HepG2 cells assessed as growth inhibition after 72 hrs by SRB assay; assay type: functional, cell-based; details: HepG2, 72 h; procedure, shortened: as §1
SNU-475 [6] = test: Induction of apoptosis in human SNU475 cells assessed as PARP cleavage at cytotoxic IC100 measured after 24 hrs by Western blot method; assay type: functional, cell-based
MCF-12A = test: Cytotoxicity against human MCF12A cells assessed as growth inhibition after 72 hrs by SRB assay; assay type: cell-based; procedure, shortened: as §1
MRC5 = test: Cytotoxicity against human MRC5 cells assessed as growth inhibition after 72 hrs by SRB assay; assay type: cell-based; details: mrc5; procedure, shortened: as §1
HepG2 [7] = test: Growth inhibition of human HepG2 cells at cytotoxic IC100 measured every 10 mins for first 24 hrs and every 30 mins for remaining 48 hrs by RT-CES analysis; assay type: functional, cell-based
Mahlavu [8] = test: Growth inhibition of human Mahlavu cells at cytotoxic IC100 measured every 10 mins for first 24 hrs and every 30 mins for remaining 48 hrs by RT-CES analysis; assay type: functional, cell-based
Huh-7 [9] = test: Growth inhibition of human HuH7 cells at cytotoxic IC100 measured every 10 mins for first 24 hrs and every 30 mins for remaining 48 hrs by RT-CES analysis; assay type: functional, cell-based
SNU-475 [10] = test: Cytotoxicity against human SNU475 cells assessed as growth inhibition after 72 hrs by SRB assay; assay type: functional, cell-based; details: SNU-475, 72 h; procedure, shortened: as §1
SNU-475 [11] = test: Induction of apoptosis in human SNU475 cells assessed as condensed nuclei at cytotoxic IC100 measured after 72 hrs by light microscopic method; assay type: functional, cell-based
HepG2 [12] = test: Induction of apoptosis in human HepG2 cells assessed as PARP cleavage at cytotoxic IC100 measured after 24 hrs by Western blot method; assay type: functional, cell-based
SNU-475 [13] = test: Induction of apoptosis in human SNU475 cells assessed as condensed nuclei at cytotoxic IC100 measured after 48 hrs by DAPI/Annexin-V-Fluos staining based fluorescent microscopic method; assay type: functional, cell-based; procedure, shortened: as §2
Mahlavu [14] = test: Cytotoxicity against human Mahlavu cells assessed as growth inhibition after 72 hrs by SRB assay; assay type: functional, cell-based; procedure, shortened: as §1

Row | SMILES | IC50 (Huh-7 [1]) | inhibition (Homo sapiens) | IC50 (HCT-116) | IC50 (MCF7) | other results
1 | COc1cc(OC)c(C(=O)/C=C/c2cn(-c3ccccc3)nc2-c2ccc3c(c2)OCO3)c(OC)c1 | 6.7 µM | inactive | 10.8 µM | 11.5 µM | 
2 | COc1cc(C(=O)/C=C/c2cn(-c3ccccc3)nc2-c2cccnc2)cc(OC)c1OC | 1.9 µM | inactive | 8.6 µM | 14.5 µM | 
3 | O=C(/C=C/c1cn(-c2ccccc2)nc1-c1cccnc1)c1ccccc1 | 2.3 µM | inactive | 2 µM | 4.1 µM | 
4 | COc1ccc(C(=O)/C=C/c2cn(-c3ccccc3)nc2-c2cccnc2)c(OC)c1OC | 2.3 µM | inactive | 1.1 µM | 1.4 µM | 
5 | O=C(/C=C/c1cn(-c2ccccc2)nc1-c1cccnc1)c1ccsc1 | 1.7 µM | inactive | 1.3 µM | 0.5 µM | 
6 | COc1ccc(C(=O)/C=C/c2cn(-c3ccccc3)nc2-c2ccncc2)cc1OC | 2 µM | inactive | 1.2 µM | 4.3 µM | 
7 | O=C(/C=C/c1cn(-c2ccccc2)nc1-c1ccc2c(c1)OCO2)c1ccccc1 | 10.5 µM | inactive | 1.16 µM | 11.1 µM | 
8 | COc1ccc(C(=O)/C=C/c2cn(-c3ccccc3)nc2-c2ccsc2)c(OC)c1OC | 4.2 µM | inactive | 5.8 µM | 7.4 µM | 
9 | COc1ccc(C(=O)/C=C/c2cn(-c3ccccc3)nc2-c2ccncc2)c(OC)c1 | 4.4 µM | inactive | 4.4 µM | 8.8 µM | 
10 | COc1ccc(C(=O)/C=C/c2cn(-c3ccccc3)nc2-c2ccsc2)c(OC)c1 | 3 µM | inactive | 2.2 µM | 9 µM | 
11 | O=C(/C=C/c1cn(-c2ccccc2)nc1-c1ccncc1)c1ccsc1 | 2.2 µM | inactive | 1.1 µM | 1.5 µM | 
12 | O=C(/C=C/c1cn(-c2ccccc2)nc1-c1ccsc1)c1ccc2c(c1)OCO2 | 22.6 µM | inactive | 12.2 µM | 5.3 µM | 
13 | O=C(/C=C/c1cn(-c2ccccc2)nc1-c1cccnc1)c1cc[nH]c1 | 3.3 µM | inactive | 7.4 µM | 6.9 µM | 
14 | COc1cc(OC)c(C(=O)/C=C/c2cn(-c3ccccc3)nc2-c2ccsc2)c(OC)c1 | 6.1 µM | inactive | 5.2 µM | 2.7 µM | 
15 | O=C(/C=C/c1cn(-c2ccccc2)nc1-c1ccncc1)c1cc[nH]c1 | 28.8 µM | inactive | 15.7 µM | 13.6 µM | 
16 | COc1cc(OC)c(C(=O)/C=C/c2cn(-c3ccccc3)nc2-c2ccncc2)c(OC)c1 | 2.6 µM | inactive | 0.6 µM | 1.6 µM | Activity (HepG2 [2]): Active; growth inhibition (GI) (SNU-475 [3]): Active; Activity (HepG2 [4]): Active; IC50 (HepG2 [5]): 1.7 µM; Activity (SNU-475 [6]): Active; IC50 (MCF-12A): 8.2 µM; IC50 (MRC5): Non-Toxic; growth inhibition (GI) (HepG2 [7]): Active; growth inhibition (GI) (Mahlavu [8]): Active; growth inhibition (GI) (Huh-7 [9]): Active; IC50 (SNU-475 [10]): 1.4 µM; Activity (SNU-475 [11]): Active; Activity (HepG2 [12]): Active; Activity (SNU-475 [13]): Active; IC50 (Mahlavu [14]): 1.1 µM
17 | O=C(/C=C/c1cn(-c2ccccc2)nc1-c1ccc2c(c1)OCO2)c1ccsc1 | 3.2 µM | inactive | 8.9 µM | 4.9 µM | 
18 | O=c1[nH]cc(F)c(=O)[nH]1 [FLUOROURACIL] | 21 µM |  | 18.4 µM | 1.4 µM | 
19 | COc1ccc(C(=O)/C=C/c2cn(-c3ccccc3)nc2-c2ccc3c(c2)OCO3)c(OC)c1OC | 10.8 µM | inactive | 3.2 µM | 7.4 µM | 
20 | O=C(/C=C/c1cn(-c2ccccc2)nc1-c1ccc2c(c1)OCO2)c1ccccn1 | 3.4 µM | inactive | 6.7 µM | 4.1 µM | 
21 | O=C(/C=C/c1cn(-c2ccccc2)nc1-c1ccncc1)c1ccccc1 | 1.8 µM | inactive | 3.1 µM | 3.4 µM | 
